What was measured:
[1] = Cmax in Wistar rat at 200 mg/kg, po; format: ADME, organism-based; design: dose 200 mg/kg, route oral; details: in vivo
Method in brief: (§1)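 Single doses given iv and orally. Mice (athymic nude) received 10 mg/kg iv, with bleeds at 1, 5, 15, 30 min and 1-24 h, and 50 or 200 mg/kg po, with bleeds at 5 min-24 h. Wistar rats received 5 mg/kg iv through a femoral arterial catheter, with jugular bleeds to 24 h, and 50 or 200 mg/kg po, with bleeds to 48 h. The iv vehicle was 2% DMA/10% PEG400/88% of 40% HPBCD and the oral vehicle 2% Klucel LF/0.1% Tween 80. EDTA plasma was assayed by LC-MS/MS against a calibration of 1-2000 ng/mL.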

[2] = system: Mus musculus; experiment: Inhibition of VEGF-induced corneal angiogenesis in C57/BL6 mice at 50 mg/kg, po after 7 days; format: functional; details: C57/BL6, Cornea, 168 h
Method in brief: (§2)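 VEGF-containing pellets were implanted in the cornea of C57/BL6 mice. Cohorts were dosed orally bid at 12.5, 50 or 200 mg/kg for 7 days, after which the area of corneal angiogenesis (mm2) was quantified against vehicle. Body weight was monitored throughout.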

[3] = Half life in nude mice at 50 mg/kg, po; format: ADME, organism-based; design: dose 50 mg/kg, route oral; details: mouse, in vivo; method in brief: as §1
[4] = system: Mus musculus; experiment: Inhibition of tumor growth in nude mice implanted with H460a cells at 100 mg/kg, po after 28 days; format: functional; details: 672 h
[5] = Clearance in nude mice at 10 mg/kg, iv; format: ADME, organism-based; design: dose 10 mg/kg, route intravenous; details: mouse, in vivo; method in brief: as §1
[6] = Half life in nude mice at 10 mg/kg, iv; format: ADME, organism-based; design: dose 10 mg/kg, route intravenous; details: mouse, in vivo; method in brief: as §1
[7] = target: Cyclin-dependent kinase 1/cyclin B (Homo sapiens, UniProt P06493); experiment: Inhibition of CDK1/cyclinB; format: protein-complex assay
Method in brief: (§3)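 IMAP fluorescence-polarization kinase assay: phosphorylated fluorescent peptide substrate binds immobilized metal beads, giving a measure of kinase activity. Reactions were run with ATP at three times the Km of each kinase.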

[8] = Cmax in nude mice at 50 mg/kg, po; format: ADME, organism-based; design: dose 50 mg/kg, route oral; details: mouse, in vivo; method in brief: as §1
[9] = target: Mitogen-activated protein kinase 1 (Homo sapiens, UniProt P28482); experiment: Inhibitory activity against Erk2
Chain of Mitogen-activated protein kinase 1 (P28482 whole entry): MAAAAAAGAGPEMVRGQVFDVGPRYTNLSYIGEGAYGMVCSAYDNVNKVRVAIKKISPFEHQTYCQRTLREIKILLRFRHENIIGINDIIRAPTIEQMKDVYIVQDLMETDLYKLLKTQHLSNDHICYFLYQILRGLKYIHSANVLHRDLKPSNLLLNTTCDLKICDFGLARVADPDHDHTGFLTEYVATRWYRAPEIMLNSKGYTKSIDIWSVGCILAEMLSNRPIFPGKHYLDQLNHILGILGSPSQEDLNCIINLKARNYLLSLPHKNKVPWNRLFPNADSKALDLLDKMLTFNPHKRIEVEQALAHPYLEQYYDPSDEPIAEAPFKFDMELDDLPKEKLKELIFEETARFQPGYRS
Method in brief: (§4)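 IMAP homogeneous fluorescence-polarisation kinase assay: phosphorylated fluorescent peptide substrate binds immobilised metal beads, read as kinase activity. Reactions run at ATP three times the Km for each enzyme.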

[10] = target: Protein kinase C alpha type (Homo sapiens, UniProt P17252); experiment: Inhibitory activity against PKC alpha; method in brief: as §4
[11] = target: cAMP-dependent protein kinase (PKA) (Homo sapiens, UniProt P22694+P17612+P22612); experiment: Inhibitory activity against PKA; format: protein assay; method in brief: as §3
[12] = target: RAC-alpha serine/threonine-protein kinase (Homo sapiens, UniProt P31749); experiment: Inhibitory activity against AKT; method in brief: as §3
Chain of RAC-alpha serine/threonine-protein kinase (P31749 whole entry): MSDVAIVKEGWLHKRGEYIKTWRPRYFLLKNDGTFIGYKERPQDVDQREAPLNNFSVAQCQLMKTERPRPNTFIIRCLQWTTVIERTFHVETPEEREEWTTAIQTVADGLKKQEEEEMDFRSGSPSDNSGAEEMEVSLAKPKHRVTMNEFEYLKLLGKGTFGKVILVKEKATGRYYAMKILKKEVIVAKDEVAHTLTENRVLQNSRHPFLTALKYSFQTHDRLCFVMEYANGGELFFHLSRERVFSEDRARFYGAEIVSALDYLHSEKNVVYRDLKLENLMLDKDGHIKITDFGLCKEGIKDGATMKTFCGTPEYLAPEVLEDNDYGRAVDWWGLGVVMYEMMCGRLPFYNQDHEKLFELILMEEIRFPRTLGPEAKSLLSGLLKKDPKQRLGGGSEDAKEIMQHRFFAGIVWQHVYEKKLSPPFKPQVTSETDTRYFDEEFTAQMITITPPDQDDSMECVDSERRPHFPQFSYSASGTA

[13] = Volume of distribution in nude mice at 10 mg/kg, iv; format: ADME, organism-based; design: dose 10 mg/kg, route intravenous; details: mouse, in vivo, read-out: Vdss; method in brief: as §1
[14] = system: Mus musculus; experiment: Inhibition of VEGF-induced corneal angiogenesis in C57/BL6 mice at 200 mg/kg, po after 7 days; format: functional; details: C57/BL6, Cornea, 168 h; method in brief: as §2
[15] = AUC in Wistar rat at 5 mg/kg, iv; format: ADME, organism-based; design: dose 5 mg/kg, route intravenous; details: plasma; method in brief: as §1
[16] = AUC in Wistar rat at 50 mg/kg, po; format: ADME, organism-based; design: dose 50 mg/kg, route oral; details: plasma; method in brief: as §1
[17] = target: T1, Serine/threonine-protein kinase Sgk1 (Homo sapiens, UniProt O00141); experiment: Inhibitory activity against SGK; method in brief: as §3
T1 sequence (O00141 whole entry): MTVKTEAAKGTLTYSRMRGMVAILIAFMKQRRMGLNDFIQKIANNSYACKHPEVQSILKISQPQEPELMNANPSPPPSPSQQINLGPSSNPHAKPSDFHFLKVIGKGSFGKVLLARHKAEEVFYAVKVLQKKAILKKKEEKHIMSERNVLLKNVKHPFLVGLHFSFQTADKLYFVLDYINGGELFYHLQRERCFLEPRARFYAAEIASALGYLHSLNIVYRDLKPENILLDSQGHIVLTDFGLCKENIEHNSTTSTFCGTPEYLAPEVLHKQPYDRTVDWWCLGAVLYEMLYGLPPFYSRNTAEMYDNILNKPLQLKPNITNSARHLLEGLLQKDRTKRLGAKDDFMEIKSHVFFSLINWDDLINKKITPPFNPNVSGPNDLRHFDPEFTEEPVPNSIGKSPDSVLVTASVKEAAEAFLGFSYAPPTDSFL

[18] = Half life in nude mice at 200 mg/kg, po; format: ADME, organism-based; design: dose 200 mg/kg, route oral; details: mouse, in vivo; method in brief: as §1
[19] = target: Protein kinase C delta type (Homo sapiens, UniProt Q05655); experiment: Inhibitory activity against PKC delta; method in brief: as §3
Chain of Protein kinase C delta type (Q05655 whole entry): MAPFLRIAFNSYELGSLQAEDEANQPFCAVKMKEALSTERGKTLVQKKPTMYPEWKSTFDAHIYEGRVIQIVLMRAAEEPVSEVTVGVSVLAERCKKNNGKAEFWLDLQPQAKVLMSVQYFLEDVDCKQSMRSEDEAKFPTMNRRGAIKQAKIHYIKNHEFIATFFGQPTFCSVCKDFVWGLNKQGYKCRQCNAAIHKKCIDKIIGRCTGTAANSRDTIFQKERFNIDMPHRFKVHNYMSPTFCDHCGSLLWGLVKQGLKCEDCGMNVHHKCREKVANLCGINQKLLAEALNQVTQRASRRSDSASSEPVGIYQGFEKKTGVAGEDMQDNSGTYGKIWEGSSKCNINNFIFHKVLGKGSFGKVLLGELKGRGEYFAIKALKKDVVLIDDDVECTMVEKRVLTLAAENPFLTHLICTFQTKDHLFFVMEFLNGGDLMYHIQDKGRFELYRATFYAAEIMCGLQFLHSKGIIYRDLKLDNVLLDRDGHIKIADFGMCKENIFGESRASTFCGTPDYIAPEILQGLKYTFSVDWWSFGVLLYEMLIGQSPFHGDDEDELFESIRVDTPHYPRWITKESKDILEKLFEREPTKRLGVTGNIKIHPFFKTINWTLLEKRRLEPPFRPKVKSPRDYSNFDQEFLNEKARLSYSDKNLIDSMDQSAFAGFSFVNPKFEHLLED

[20] = AUC in Wistar rat at 200 mg/kg, po; format: ADME, organism-based; design: dose 200 mg/kg, route oral; details: plasma; method in brief: as §1
[21] = AUC in nude mice at 200 mg/kg, po; format: ADME, organism-based; design: dose 200 mg/kg, route oral; details: mouse, plasma; method in brief: as §1
[22] = system: NCI-H460; experiment: Antiproliferative activity against H460a by MTT assay; format: functional, cell-based; details: Homo sapiens
Method in brief: (§5)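 Exponentially growing HCT116 or H460a tumor cells were plated and held overnight at 37 C before compound was added. Proliferation was read as MTT formazan formation during a 2.5 h incubation 6 days after plating. IC50 came from a single experiment run in duplicate.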

[23] = system: HUVEC; experiment: Inhibitory activity against bFGF-induced proliferation of HUVEC cells; format: functional, cell-based; details: Homo sapiens
Method in brief: (§6)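 HUVECs were grown to subconfluence, serum-starved for 24 h, then given compound for 2 h before stimulation with 20 ng/mL VEGF or 5 ng/mL bFGF. BrdU label was added after 20 h with compound. Incorporation was read 4 h later with a peroxidase anti-BrdU antibody and colorimetric detection. IC50 came from a single experiment in duplicate.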

[24] = system: HCT-116; experiment: Antiproliferative activity against HCT116 by MTT assay; format: functional, cell-based; details: Homo sapiens; method in brief: as §5
[25] = Half life in Wistar rat at 5 mg/kg, iv; format: ADME, organism-based; design: dose 5 mg/kg, route intravenous; details: in vivo; method in brief: as §1
[26] = Half life in Wistar rat at 50 mg/kg, po; format: ADME, organism-based; design: dose 50 mg/kg, route oral; details: in vivo; method in brief: as §1
[27] = Half life in Wistar rat at 200 mg/kg, po; format: ADME, organism-based; design: dose 200 mg/kg, route oral; details: in vivo; method in brief: as §1
[28] = target: T2, Ephrin type-B receptor 3 (Homo sapiens, UniProt P54753); experiment: Inhibitory activity against EphB3; method in brief: as §3
T2 sequence (P54753 whole entry): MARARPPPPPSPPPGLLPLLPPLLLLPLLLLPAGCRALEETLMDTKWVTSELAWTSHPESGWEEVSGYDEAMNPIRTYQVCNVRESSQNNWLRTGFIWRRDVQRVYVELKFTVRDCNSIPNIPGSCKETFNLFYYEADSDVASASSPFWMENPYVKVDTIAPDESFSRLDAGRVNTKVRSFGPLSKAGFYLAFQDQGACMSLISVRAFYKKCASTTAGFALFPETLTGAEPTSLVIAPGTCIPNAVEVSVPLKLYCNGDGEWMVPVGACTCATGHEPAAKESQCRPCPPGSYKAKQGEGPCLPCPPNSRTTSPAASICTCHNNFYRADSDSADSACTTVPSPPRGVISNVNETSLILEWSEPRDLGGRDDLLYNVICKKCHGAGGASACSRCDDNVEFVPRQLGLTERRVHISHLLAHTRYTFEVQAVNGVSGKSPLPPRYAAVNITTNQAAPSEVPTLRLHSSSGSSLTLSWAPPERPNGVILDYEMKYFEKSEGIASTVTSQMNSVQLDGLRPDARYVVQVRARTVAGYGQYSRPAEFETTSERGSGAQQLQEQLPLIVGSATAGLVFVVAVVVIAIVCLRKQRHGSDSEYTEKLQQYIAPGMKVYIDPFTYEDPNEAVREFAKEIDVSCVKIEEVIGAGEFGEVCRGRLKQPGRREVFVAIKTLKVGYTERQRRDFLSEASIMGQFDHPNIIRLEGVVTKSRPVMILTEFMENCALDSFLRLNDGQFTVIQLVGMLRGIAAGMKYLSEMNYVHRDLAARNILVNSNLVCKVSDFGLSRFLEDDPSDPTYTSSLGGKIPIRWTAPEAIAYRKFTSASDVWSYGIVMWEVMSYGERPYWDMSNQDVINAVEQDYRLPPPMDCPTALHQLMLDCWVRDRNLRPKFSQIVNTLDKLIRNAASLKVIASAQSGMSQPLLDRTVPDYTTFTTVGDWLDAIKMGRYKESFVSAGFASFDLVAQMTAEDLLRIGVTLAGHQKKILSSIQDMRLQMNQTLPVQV

[29] = Volume of distribution in Wistar rat at 5 mg/kg, iv; format: ADME, organism-based; design: dose 5 mg/kg, route intravenous; details: in vivo, read-out: Vdss; method in brief: as §1
[30] = system: Mus musculus; experiment: Inhibition of tumor growth in nude mice implanted with H460a cells at 200 mg/kg, po after 28 days; format: functional; details: 672 h
[31] = Cmax in Wistar rat at 50 mg/kg, po; format: ADME, organism-based; design: dose 50 mg/kg, route oral; details: in vivo; method in brief: as §1
[32] = Cmax in nude mice at 200 mg/kg, po; format: ADME, organism-based; design: dose 200 mg/kg, route oral; details: mouse, in vivo; method in brief: as §1
[33] = system: HUVEC; experiment: Inhibitory activity against VEGF-induced proliferation of HUVEC cells; format: functional, cell-based; details: Homo sapiens; method in brief: as §6
[34] = AUC in nude mice at 50 mg/kg, po; format: ADME, organism-based; design: dose 50 mg/kg, route oral; details: mouse, plasma; method in brief: as §1
[35] = AUC in nude mice at 10 mg/kg, iv; format: ADME, organism-based; design: dose 10 mg/kg, route intravenous; details: mouse, plasma; method in brief: as §1
[36] = target: Vascular endothelial growth factor receptor 2 (Homo sapiens, UniProt P35968); experiment: Inhibitory activity against recombinant human KDR
Chain of Vascular endothelial growth factor receptor 2 (P35968 whole entry): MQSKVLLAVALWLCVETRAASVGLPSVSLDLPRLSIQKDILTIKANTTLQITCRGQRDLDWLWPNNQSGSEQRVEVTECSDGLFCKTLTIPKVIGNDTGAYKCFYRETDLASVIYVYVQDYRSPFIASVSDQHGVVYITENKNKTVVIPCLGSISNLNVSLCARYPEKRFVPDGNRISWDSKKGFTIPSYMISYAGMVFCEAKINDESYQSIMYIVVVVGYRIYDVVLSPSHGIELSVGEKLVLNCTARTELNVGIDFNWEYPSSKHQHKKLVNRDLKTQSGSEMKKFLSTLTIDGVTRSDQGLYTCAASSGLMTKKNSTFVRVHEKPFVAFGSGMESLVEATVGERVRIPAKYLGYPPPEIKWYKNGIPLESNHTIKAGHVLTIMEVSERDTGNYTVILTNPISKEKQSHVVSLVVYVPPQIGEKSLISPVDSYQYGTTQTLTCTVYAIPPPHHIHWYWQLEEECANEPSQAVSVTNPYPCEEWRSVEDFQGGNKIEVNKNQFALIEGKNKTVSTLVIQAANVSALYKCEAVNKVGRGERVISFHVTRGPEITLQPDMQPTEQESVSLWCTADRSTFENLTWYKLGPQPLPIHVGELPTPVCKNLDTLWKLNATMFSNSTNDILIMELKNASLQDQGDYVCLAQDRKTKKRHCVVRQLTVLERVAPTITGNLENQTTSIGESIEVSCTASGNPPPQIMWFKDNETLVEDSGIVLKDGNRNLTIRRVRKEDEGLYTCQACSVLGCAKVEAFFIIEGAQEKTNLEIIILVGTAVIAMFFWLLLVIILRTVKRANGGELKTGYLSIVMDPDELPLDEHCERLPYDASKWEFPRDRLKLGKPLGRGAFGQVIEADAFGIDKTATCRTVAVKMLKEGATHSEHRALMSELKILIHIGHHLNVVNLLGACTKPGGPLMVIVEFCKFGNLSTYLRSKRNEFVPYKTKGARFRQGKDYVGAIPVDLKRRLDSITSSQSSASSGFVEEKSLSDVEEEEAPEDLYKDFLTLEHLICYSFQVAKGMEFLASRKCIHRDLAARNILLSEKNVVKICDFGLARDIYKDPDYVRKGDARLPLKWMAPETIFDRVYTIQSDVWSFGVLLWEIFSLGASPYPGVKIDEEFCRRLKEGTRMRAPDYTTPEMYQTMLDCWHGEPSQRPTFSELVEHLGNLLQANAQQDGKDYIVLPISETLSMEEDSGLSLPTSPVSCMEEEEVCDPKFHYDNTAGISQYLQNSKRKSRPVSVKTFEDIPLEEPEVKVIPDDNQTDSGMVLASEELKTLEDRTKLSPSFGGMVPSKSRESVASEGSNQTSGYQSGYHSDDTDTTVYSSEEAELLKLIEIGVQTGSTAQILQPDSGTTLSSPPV

[37] = Clearance in Wistar rat at 5 mg/kg, iv; format: ADME, organism-based; design: dose 5 mg/kg, route intravenous; details: in vivo; method in brief: as §1
[38] = target: Platelet-derived growth factor receptor (Homo sapiens, UniProt P09619+P16234); experiment: Inhibitory activity against recombinant human PDGFR; format: protein-complex assay
[39] = system: Mus musculus; experiment: Inhibition of tumor growth in nude mice implanted with H460a cells at 50 mg/kg, po after 28 days; format: functional; details: 672 h

Cmax [1]: 10300 ng/mL
half-life [3]: 1.9 h
clearance [5]: 13.8 mL/min/kg
half-life [6]: 2 h
IC50 [7]: > 125000 nM
Cmax [8]: 29100 ng/mL
IC50 [9]: 12600 nM
IC50 [10]: > 125000 nM
IC50 [11]: 9010 nM
IC50 [12]: > 125000 nM
Vd [13]: 1.9 L/kg
AUC [15]: 2770 ng·h/mL
AUC [16]: 40900 ng·h/mL
IC50 [17]: > 125000 nM
half-life [18]: 1.7 h
IC50 [19]: > 125000 nM
AUC [20]: 285000 ng·h/mL
AUC [21]: 260000 ng·h/mL
IC50 [22]: 2500 nM
IC50 [24]: 3000 nM
half-life [25]: 4.3 h
half-life [26]: 5 h
half-life [27]: 7.8 h
IC50 [28]: 1250 nM
Vd [29]: 3.7 L/kg
Cmax [31]: 3160 ng/mL
Cmax [32]: 82600 ng/mL
AUC [34]: 96500 ng·h/mL
AUC [35]: 12100 ng·h/mL
IC50 [36]: 50 nM
clearance [37]: 32.5 mL/min/kg
IC50 [38]: 83 nM
Compound: COc1ccc(N2Cc3cnc(Nc4ccc(F)cc4)nc3N(C3CC[C@@H](O)C3)C2=O)cc1 (single isomer, unassigned)
inhibition in vivo at 50 mg/kg [2]: 67%
inhibition in vivo at 100 mg/kg [4]: 87%
inhibition in vivo at 200 mg/kg [14]: 91%
IC50 [23]: 149 nM
inhibition in vivo at 200 mg/kg [30]: 95%
IC50 [33]: 35 nM
inhibition in vivo at 50 mg/kg [39]: 78%
